# Results reported in ChEMBL document CHEMBL4513216, “Probing the Open Global Health Chemical Diversity Library for Multistage-Active Starting Points for Next-Generation Antimalarials” (ACS Infect Dis, 2020).
# Assay: Toxicity liver stage against HepG2, at 10uM
# Assay type: cell-based
# Set-up: test concentration 10 uM, cell line HepG2-A16-CD81EGFP
# Settings: human, HepG2-A16-CD81EGFP cells; read-out: INHIBITION
# Summary of the method: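 Uninfected HepG2-A16-CD81EGFP cells, 3 × 10^3 per well, 1536-well, plated on prespotted compound at 10 μM final, parasite-free screening media added to match infected plates; puromycin 10 μM positive, DMSO 0.5% negative; run in parallel with 48 h PbLuc assay at 37 °C, 5% CO2; viability by CellTiter-Glo luminescence, normalized to controls.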
row,SMILES,cytotoxicity at 10 µM [%]
1,FC(F)(F)Oc1ccc(-c2noc([C@@H]3Cc4nc[nH]c4CN3)n2)cc1,-7.47
2,Cn1ccc2c(ccn2CC(=O)Nc2ccc(Br)cc2)c1=O,10.4
3,CC(=O)N1CCN(C(=O)c2ccc3ccn(C)c3c2)CC1,-0.173
4,N#Cc1ccc2c(c1)CN(C(=O)c1nc[nH]n1)C2c1cnco1 (stereo not given),-2.6
5,c1cnn([C@@H]2CN(Cc3nccs3)[C@@H]3CCCO[C@@H]32)c1,9.07
6,COCCN1C=NC2(CCC(C(=O)Nc3ccc(C)cc3)CC2)C1=O (stereo not given),15.1
7,O=C(c1ccco1)N1CCC2(CC1)C(=O)Nc1ccccc12,-144
8,CSC1=Nc2c(cnn2-c2ccc(Cl)cc2)C2=NCCCN12,7.41
9,Cc1ccc(N2CCCc3sc(C(=O)NCc4cccnc4)nc32)nn1,-2.96
10,COc1ccc(C2=Nn3c(CN)nnc3-c3ccccc3C2)cc1,8.55
11,CCc1nc(NCCCn2cccn2)c2c(n1)c(C)nn2CC,6.36
12,CC(=O)N1CCCC1c1cccc(NCc2ccccc2F)n1 (stereo not given),-13.8
13,Cc1cc(C)c2cc(CNC(C)C)c3nn(C)c(=O)n3c2c1,-5
14,CN(C)Cc1ccnc(C2CCCN2Cc2ccc(F)cn2)n1 (stereo not given),-17.7
15,CO[C@H]1CN(C(=O)c2ccc3oc(C)cc3c2)C[C@@]12CCCO2,-6.14
16,CC(C)(N)C(=O)N1CCC(c2nccnc2Oc2ccccc2F)CC1,-13.9
17,c1cnc(-c2cnc(N3CCSCC3)nc2C2CC2)cn1,17.3
18,CC(=O)Nc1nc(C2CCN(CC(N)=O)CC2)cs1,-2.76
19,CCS(=O)(=O)CC(=O)Nc1ccccc1N1CCc2ccccc21,9.26
20,c1ccc2c(NC3CCc4ncnn4C3)ncnc2c1 (stereo not given),7.21
21,Cc1nc(COc2ccc(OC3CCCCNC3=O)cc2)oc1C (stereo not given),15.2
22,COCCN1CCN(Cc2coc(-c3ccccc3Cl)n2)CC1,-1.67

row,SMILES,cytotoxicity at 10 µM [%]
1,CC(O)CN(C)S(=O)(=O)c1ccc(C#N)cc1F (stereo not given),-6.67
2,COCC(C)N(C)C(=O)CCc1c(C)nc2c(C#N)cnn2c1C (stereo not given),-43.3
3,CCNC(=O)N1CCC(=Cc2ccccc2)CC1,3.87
4,O=C(Nc1ccc(OC(F)F)cc1)N1CCC(c2nnc[nH]2)CC1,7.25
5,CC(C)N(C)C(=O)C1CCN(Cc2cnc3ccccn23)CC1,27.5
6,COc1ccc(S(=O)(=O)C(F)(F)F)cc1NC(=O)CSC,10.9
7,CCOCCCNC(=O)CCSCc1csc(C)n1,-3.57
8,CCc1ccc(C2CCCN2C(=O)CNC(=O)CCC(C)C)o1 (stereo not given),-10.2
9,O=C(CN1CCS(=O)(=O)CC1)NC1CCCOc2ccccc21 (stereo not given),4.81
10,COc1ccc(C(=O)CCC(=O)NCc2c(C)noc2C)cc1F,2.43
11,Cc1nn(CN(Cc2ccsc2)C2CC2)c(=O)c2noc(C)c12,-1.54
12,O=C(NCCN1CCOCC1)c1cnc(Cc2ccc(F)cc2)s1,16.7
13,CCC(CNC(=O)c1ccc(F)cc1F)N1CCc2ccccc2C1 (stereo not given),10.9
14,COc1ccccc1OCC(=O)NS(=O)(=O)c1ccc(F)cc1F,8.68
15,CCC(CC)c1cc(CNC(=O)N2CCCC(C(=O)NC)C2)on1 (stereo not given),-18.6
16,CCNC(=O)CNC(=O)Nc1cccc(Cl)c1SC(F)F,-1.76
17,OCC1CCCN1c1cc(NCCc2ccccn2)ncn1 (stereo not given),-0.813
18,Cc1cc(N2CCCC2c2nnc3n2CCCCC3)nc(N)n1 (stereo not given),-10.1
19,Cc1cccc(C(C)(C)NC(=O)CS(=O)(=O)CC(C)C)c1,0.927
20,CCOc1ccc(C(F)(F)F)cc1NCc1cc(C)on1,-49.3
21,Cn1[nH]c(C2CCC2)c(-c2ccc3c(c2)OCO3)c1=N,-42.3
22,O=C(Cn1cnnn1)NCC1(O)CCCc2ccccc21 (stereo not given),-42.3

row,SMILES,cytotoxicity at 10 µM [%]
1,CC(C)COC1CCN(C(=O)c2ccc(C(F)(F)F)[nH]c2=O)CC1,0.0436
2,FC(F)(F)COCCN1CCc2cncnc2C1,-2.67
3,O=C(COCC1CC1)N1CCSCC1,-21.2
4,CCC(C)(CC(=O)O)NC(=O)Cc1ccccc1F (stereo not given),-1.28
5,COCC(=O)Nc1ccnn1-c1ccc(Cl)cc1,2.18
6,COC(=O)c1ccc(CN(C)C(=O)c2cnsn2)cc1,9.59
7,COCC(=O)NCCC(=O)N1CCN(S(=O)(=O)c2cccc(Br)c2)CC1,-40.4
8,CN(CC(=O)N1CCCC1)Cc1nc2c(cnn2C)c(=O)[nH]1,-1.38
9,O=C(CC1CC1)N[C@@H]1CN(C(=O)c2ccsc2)C[C@@H]2CCCO[C@@H]21,-109
10,COCC(=O)N1C[C@H](N(C)Cc2cncnc2)[C@H]2OCCC[C@H]21,-99.2
11,CS(=O)(=O)NCc1nnc2n1CCN(Cc1ccncc1)C2,-73.6
12,Cc1nc(CN2C[C@@H]3CN(C(=O)c4ccoc4C)C[C@@H]3C2=O)cs1,-76.8
13,CCCNC(=O)c1cc(-c2cnc(N3CCCC3)nc2)cn1C,-54.6
14,COCC(=O)N1CCC2(CC1)CN(c1ccsc1)C(=O)CO2,-75.6
15,CC(=O)N1CCC2(CCN(C(=O)c3cccc(C(F)(F)F)c3)CC2)C1,-71.5
16,O=C(NC1CCC1)C1=NOC2(CCN(Cc3ccco3)C2)C1 (stereo not given),-80.6
17,Cc1ccnc(N2CCC(C(N)=O)CC2)n1,-18.3
18,OC[C@H]1CCCN1c1nccc(-c2cncnc2C2CCCCC2)n1,0.0815
19,CC(C)CC(=O)N1CC(=O)c2sc(Nc3ccc(F)cc3F)nc2C1,-2.89
20,Cc1csc2ncc(-c3ccnc(N4CCC[C@H](C(N)=O)C4)n3)c(=O)n12,-13.3
21,CC(C)[C@@H]1CN(C2CCN(Cc3ccccc3)CC2)C[C@H]1NS(C)(=O)=O,-10.7
22,CSCCc1c(-c2ccccc2)ncn1CCNc1cccnc1,5.29

row,SMILES,cytotoxicity at 10 µM [%]
1,CCc1nc(NC(=O)N(C)Cc2ccoc2)nn1C,0.79
2,Cc1ccc(-c2cc(C(=O)NCCCc3csc(N)n3)[nH]n2)o1,79.5
3,CCN(CCn1cccn1)C(=O)CN1C(=O)OC[C@@H]1C(C)C,1.97
4,COc1cc(C)ccc1OCc1nc(C(=O)N2CCCNC(=O)C2)co1,-44.5
5,Cc1ccc(Cl)cc1-n1nnnc1C1(N2CCCC2)CCCCC1,18.9
6,CCOc1ccc(C(=O)CCC(=O)N(C)Cc2nc(C)c[nH]2)cc1C,-5.45
7,CC(O)C1CCN(Cc2cnc3c(-c4ccccc4)cnn3c2)CC1 (stereo not given),-0.537
8,O=C(O)COc1ccc(Cl)cc1CN1CCC2(CCOCC2)CC1,-6.55
9,CCC[C@@H]1CN(Cc2cc(C#N)n(C)c2C)C[C@H]1NS(C)(=O)=O,-132
10,CC(=O)N1CCc2c(nc(N(C)C)nc2NCCc2cccs2)C1,-54
11,Cc1cc(C(=O)N(C)CCCn2cccn2)nc(N)n1,-7.04
12,Cc1nnc(CN2C[C@H](NC(=O)CC3CCCC3)[C@@H](C3CC3)C2)s1,-42.4
13,CCCOCCN1CCC2(CC1)CC(=O)N(Cc1cc(F)cc(F)c1)C2,2.71
14,Cc1cc(CN(C)C(=O)CN2CC3(CCNCC3)OC2=O)n(C)n1,9.81
15,COc1ccc2[nH]c(=O)c(CN(C)CCN3CCCC3)cc2c1,1.97
16,COc1cccc(SCC(=O)N2CCC(N3CCCC(O)C3)CC2)c1 (stereo not given),-18.7
17,CCN1CCC(CC(=O)N2CCc3sc(C(=O)N(C)C)cc3C2)CC1,-21.1
18,COc1ncccc1C(=O)N1CCCC1c1nc(-c2ccccc2)no1 (stereo not given),1.75
19,COc1ccc(CNc2cnn(CC(F)F)c2)cc1,-7.47
20,Cc1cccc(NC(=O)c2[nH]nc(C(C)C)c2Br)n1,-2.95
21,CCc1cccc(N2CCC(NC(=O)C3CCC3)CC2)c1,3.6
22,COc1ccc(OCCCNCCn2cccn2)cc1,-20

row,SMILES,cytotoxicity at 10 µM [%]
1,CCc1n[nH]c(C2CN(Cc3nc(C4CC4)no3)CCO2)n1 (stereo not given),-10.8
2,Cc1cc(C)n(CCC(=O)N2CCCC(n3cncn3)C2)n1 (stereo not given),-5.05
3,Cc1cc(NC(=O)CN2CCn3c(nnc3C(C)C)C2)no1,-1.11
4,CN(Cc1ccsc1)C(=O)CN1CCCC1Cn1cccn1 (stereo not given),-3.78
5,CCOC(=O)[C@]12CCCN(Cc3cccs3)C[C@H]1CN(C(C)C)C2,12.2
6,O=C1CC[C@@H]2[C@@H](CCN2C(=O)c2ccsc2)N1Cc1ccncc1,-71.5
7,CC(=O)c1ccc(NC(=O)c2ccc3c(c2)C2(CCCCC2)CN3)cc1,-108
8,Cc1ccc2c(n1)N(Cc1cccnc1)CCN(C1CCOCC1)C2,-71.6
9,O=C(N1CCCC1)N1C[C@H]2CCC[C@@]2(COCc2ccccn2)C1,-106
10,Cc1ccc(CN2CCCC3(CCCN3S(C)(=O)=O)C2)s1 (stereo not given),-97.9
11,CCn1cc2c(n1)CN(Cc1ccc(C)o1)CC2COCC1CC1 (stereo not given),-80.7
12,Cc1cc(-c2cnc(N3CCCC(C)C3)nc2-c2cccnc2C)on1 (stereo not given),7.85
13,O=C(c1cscn1)N1CCCC2(CCN2Cc2cccc(F)c2)C1 (stereo not given),-112
14,c1cncc(CN2CCCn3nnc(COCC4CC4)c3C2)c1,-110
15,COCc1n[nH]c2c1CN(Cc1cccs1)C2,3.3
16,Cn1cncc1CN1C[C@@H]2OCCN(c3ncccn3)[C@@H]2C1,-67
17,O=C(c1cccc(Cl)c1)N1CC[C@H]2[C@H]1CCN2CC1CC1,-75
18,CC(C)CN1C(=O)C[C@@H]2[C@@H]1CCN2Cc1cccc(C#N)c1,-66.4
19,CCOCC1CN(c2ccc(C)nn2)Cc2nn(CC)cc21 (stereo not given),11.5
20,CCOCc1nn(CC2CC2)c2c1CN(Cc1cccs1)CC2,-108
21,O=c1[nH][nH]c2cn(-c3ccccc3)c(=O)n12,4.6
22,Cc1cc(CN2C[C@@H]3CC[C@H]2CN(C2Cc4ccccc4C2)C3)on1,1.58
